Experimental data taken from ChEMBL document CHEMBL2069242, “Structure and activity relationship in the (S)-N-chroman-3-ylcarboxamide series of voltage-gated sodium channel blockers” (Bioorg Med Chem Lett, 2012).
Converted amounts (≈) assume the structure as drawn. The source made the active and inactive calls. The calls are words filed in the database; no cut-off is given here.

How the values were obtained:
[1] = target: Voltage-gated inwardly rectifying potassium channel KCNH2 (Homo sapiens, UniProt Q12809); assay: Inhibition of human ERG expressed in CHO cells by IonWorks HT assay; assay type: cell-based
Sequence of Voltage-gated inwardly rectifying potassium channel KCNH2 (Q12809 whole entry): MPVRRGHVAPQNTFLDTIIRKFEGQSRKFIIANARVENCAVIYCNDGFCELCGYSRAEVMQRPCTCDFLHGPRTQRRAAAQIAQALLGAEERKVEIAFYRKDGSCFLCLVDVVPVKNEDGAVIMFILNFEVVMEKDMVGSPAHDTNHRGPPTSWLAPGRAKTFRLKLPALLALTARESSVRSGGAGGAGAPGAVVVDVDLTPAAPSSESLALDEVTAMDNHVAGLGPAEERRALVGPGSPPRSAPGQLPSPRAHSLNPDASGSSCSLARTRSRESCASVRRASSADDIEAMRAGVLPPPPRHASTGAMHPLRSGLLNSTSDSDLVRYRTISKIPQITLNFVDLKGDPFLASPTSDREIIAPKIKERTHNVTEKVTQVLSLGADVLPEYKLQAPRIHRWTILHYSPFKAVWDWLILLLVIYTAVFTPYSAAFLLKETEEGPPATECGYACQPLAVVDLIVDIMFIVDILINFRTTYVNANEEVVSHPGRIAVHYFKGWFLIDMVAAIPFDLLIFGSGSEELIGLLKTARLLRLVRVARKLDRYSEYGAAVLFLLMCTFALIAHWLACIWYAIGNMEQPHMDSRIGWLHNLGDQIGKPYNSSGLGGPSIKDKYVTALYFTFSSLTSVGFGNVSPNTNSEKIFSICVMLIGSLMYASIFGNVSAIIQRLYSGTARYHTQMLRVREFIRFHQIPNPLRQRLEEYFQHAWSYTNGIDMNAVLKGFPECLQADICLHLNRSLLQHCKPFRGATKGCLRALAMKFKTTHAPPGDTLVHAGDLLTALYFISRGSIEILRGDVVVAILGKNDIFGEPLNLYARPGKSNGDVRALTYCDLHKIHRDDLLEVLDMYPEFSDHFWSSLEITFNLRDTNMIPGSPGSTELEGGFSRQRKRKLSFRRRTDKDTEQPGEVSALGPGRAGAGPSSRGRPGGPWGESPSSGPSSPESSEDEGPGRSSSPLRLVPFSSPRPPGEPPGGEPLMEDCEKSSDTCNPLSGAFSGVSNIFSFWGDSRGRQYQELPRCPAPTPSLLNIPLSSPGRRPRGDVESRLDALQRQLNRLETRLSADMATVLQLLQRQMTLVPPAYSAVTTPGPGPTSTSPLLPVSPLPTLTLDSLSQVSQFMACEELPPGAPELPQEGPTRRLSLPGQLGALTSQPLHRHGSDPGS

[2] = target: Sodium channel protein type 9 subunit alpha (Homo sapiens, UniProt Q15858); assay: Inhibition of human NaV1.7 expressed in HEK293 cells by whole-cell voltage clamp assay; assay type: cell-based
Sequence of Sodium channel protein type 9 subunit alpha (Q15858 whole entry): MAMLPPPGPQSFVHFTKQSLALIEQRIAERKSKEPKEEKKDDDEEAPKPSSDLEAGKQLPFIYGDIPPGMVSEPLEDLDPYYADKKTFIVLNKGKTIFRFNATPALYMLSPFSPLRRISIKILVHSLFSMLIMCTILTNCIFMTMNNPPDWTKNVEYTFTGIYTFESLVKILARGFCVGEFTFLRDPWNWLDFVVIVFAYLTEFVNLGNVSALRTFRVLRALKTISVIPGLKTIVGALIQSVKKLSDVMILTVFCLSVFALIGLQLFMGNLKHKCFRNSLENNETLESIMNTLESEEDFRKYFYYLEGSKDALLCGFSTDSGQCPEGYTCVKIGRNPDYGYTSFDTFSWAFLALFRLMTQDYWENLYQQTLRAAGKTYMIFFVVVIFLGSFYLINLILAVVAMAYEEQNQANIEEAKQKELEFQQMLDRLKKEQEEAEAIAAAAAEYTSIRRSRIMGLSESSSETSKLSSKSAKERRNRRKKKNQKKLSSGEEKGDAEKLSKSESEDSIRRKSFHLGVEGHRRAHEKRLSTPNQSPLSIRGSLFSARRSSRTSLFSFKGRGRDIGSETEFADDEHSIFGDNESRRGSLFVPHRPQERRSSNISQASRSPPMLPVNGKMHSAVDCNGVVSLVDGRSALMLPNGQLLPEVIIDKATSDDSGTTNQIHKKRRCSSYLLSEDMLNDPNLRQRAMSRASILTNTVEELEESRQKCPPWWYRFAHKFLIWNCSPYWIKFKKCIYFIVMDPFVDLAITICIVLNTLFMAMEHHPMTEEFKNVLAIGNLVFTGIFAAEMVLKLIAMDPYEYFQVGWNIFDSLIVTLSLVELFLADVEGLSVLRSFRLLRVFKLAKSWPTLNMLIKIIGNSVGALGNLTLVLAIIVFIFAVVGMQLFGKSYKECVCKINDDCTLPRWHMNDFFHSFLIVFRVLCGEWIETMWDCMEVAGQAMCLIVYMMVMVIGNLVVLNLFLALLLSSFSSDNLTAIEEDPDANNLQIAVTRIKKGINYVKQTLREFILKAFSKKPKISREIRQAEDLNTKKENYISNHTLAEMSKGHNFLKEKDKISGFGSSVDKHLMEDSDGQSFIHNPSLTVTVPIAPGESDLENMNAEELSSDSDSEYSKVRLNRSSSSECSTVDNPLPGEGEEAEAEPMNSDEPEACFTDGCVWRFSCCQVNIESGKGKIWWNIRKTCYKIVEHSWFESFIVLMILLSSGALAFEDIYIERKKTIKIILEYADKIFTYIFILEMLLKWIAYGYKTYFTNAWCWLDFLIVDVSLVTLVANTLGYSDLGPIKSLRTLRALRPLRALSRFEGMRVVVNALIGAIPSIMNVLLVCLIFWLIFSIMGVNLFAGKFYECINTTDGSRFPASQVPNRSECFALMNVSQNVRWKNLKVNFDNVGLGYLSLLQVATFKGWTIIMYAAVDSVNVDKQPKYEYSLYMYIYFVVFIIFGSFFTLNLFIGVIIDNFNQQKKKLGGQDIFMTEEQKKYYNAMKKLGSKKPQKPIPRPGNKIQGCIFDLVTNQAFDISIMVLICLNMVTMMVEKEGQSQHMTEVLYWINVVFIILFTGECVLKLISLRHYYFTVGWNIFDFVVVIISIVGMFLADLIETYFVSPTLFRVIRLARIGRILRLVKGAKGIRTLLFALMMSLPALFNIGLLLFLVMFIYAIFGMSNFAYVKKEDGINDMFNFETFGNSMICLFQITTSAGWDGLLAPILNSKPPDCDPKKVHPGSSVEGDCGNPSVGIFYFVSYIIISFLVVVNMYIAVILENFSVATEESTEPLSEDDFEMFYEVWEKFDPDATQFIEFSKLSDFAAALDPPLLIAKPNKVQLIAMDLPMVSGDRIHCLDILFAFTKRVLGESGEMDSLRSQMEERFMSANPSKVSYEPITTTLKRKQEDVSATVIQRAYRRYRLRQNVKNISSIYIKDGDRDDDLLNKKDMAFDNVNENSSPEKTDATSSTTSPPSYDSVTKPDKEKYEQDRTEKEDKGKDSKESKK
Outline: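 Human NaV1.7 α-subunit stably expressed in HEK293 cells. Currents were recorded by perforated whole-cell automated planar patch clamp (IonWorks Quattro) in D-PBS external solution with 5.5 mM glucose. Cells were held at −65 mV, and a train of eight 30 ms steps to −20 mV at 3 Hz was applied. Half-log serial dilutions were made in DMSO, giving 0.3% DMSO in the recording solution.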

Liver microsomes [3] = assay: Intrinsic clearance in human liver microsomes assessed per ug of protein; assay type: ADME, Microsome
[4] = Solubility of the compound; assay type: physicochemical
Liver microsomes [5] = assay: Intrinsic clearance in rat liver microsomes assessed per ug of protein; assay type: ADME, Microsome
[6] = target: Sodium channel protein type 5 subunit alpha (Homo sapiens, UniProt Q14524); assay: Inhibition of human NaV1.5 expressed in CHO cells by IonWorks assay; assay type: cell-based
Sequence of Sodium channel protein type 5 subunit alpha (Q14524 whole entry): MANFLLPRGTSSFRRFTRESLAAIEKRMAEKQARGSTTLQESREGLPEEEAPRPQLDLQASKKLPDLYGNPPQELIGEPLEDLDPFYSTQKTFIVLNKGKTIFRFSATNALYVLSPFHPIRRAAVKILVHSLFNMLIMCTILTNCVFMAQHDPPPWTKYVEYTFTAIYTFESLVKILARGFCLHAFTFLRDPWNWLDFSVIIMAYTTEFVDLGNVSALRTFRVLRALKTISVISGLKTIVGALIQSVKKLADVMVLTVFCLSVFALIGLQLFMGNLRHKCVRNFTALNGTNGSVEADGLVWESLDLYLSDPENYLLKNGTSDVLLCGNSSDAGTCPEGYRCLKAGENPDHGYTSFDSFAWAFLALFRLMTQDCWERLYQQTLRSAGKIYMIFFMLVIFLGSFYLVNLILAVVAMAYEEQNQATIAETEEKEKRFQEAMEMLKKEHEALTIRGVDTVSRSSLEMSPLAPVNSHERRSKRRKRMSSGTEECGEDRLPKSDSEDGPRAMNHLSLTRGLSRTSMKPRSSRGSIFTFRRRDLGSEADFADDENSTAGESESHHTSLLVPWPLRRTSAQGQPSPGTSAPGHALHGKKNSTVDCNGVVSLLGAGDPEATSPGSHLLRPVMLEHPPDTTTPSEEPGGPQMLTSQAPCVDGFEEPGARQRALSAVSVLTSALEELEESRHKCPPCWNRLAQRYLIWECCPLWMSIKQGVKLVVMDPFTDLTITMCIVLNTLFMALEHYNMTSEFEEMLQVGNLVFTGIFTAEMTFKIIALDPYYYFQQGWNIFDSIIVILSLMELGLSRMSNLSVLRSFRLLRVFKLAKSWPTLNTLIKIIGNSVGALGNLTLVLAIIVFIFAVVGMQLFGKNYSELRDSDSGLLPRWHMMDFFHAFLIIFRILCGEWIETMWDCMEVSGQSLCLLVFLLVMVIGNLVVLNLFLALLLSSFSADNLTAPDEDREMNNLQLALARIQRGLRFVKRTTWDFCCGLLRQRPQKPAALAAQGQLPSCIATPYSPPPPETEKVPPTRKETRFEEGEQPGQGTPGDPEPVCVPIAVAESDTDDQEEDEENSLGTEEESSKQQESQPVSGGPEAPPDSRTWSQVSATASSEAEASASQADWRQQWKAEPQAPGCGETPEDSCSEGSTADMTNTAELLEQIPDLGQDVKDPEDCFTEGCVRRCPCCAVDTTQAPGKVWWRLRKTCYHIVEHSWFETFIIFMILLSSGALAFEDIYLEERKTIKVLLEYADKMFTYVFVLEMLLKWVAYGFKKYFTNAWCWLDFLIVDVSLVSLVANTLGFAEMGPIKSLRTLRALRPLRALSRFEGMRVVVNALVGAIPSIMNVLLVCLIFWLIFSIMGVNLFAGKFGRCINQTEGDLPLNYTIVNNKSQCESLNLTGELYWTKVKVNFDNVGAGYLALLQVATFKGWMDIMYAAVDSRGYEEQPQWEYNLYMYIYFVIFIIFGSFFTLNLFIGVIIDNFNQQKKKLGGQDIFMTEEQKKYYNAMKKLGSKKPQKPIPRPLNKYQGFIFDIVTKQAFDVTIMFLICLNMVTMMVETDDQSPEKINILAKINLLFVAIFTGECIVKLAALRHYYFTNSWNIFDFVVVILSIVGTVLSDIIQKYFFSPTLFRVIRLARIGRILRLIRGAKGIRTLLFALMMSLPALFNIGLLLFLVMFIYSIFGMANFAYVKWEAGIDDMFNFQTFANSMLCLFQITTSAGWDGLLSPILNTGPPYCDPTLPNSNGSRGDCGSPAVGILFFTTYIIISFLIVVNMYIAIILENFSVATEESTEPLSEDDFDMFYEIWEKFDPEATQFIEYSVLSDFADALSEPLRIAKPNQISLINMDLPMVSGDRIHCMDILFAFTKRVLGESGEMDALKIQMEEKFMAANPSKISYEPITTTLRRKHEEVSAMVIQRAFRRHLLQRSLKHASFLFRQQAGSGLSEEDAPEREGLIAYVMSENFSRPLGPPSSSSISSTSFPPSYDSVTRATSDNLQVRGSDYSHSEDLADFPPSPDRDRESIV

[7] = target: Serotonin (5-HT) receptor (Homo sapiens) (UniProt P30939+P41595+Q13639+P28222+P46098+P08908+P28221+P28223+P28335+P28566+P34969+P50406+P47898+A5X5Y0+O95264+Q70Z44+Q8WXA8); assay: Activity at 5HT receptor; assay type: protein assay
Rattus norvegicus [8] = assay: Dose normalized AUC in Sprague-Dawley rat at 10 umol/kg, po; assay type: ADME, organism-based; details: in vivo
Outline: (§1)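 Rat pharmacokinetics used fasted male Sprague–Dawley rats, three animals per administration route per compound. The intravenous dose was 3 µmol/kg, with a separate oral arm.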

[9] = target: T1, Sodium-dependent dopamine transporter (Homo sapiens, UniProt Q01959); assay: Displacement of [125I]RTI-55 from DAT
[10] = Oral bioavailability in Sprague-Dawley rat at 10 umol/kg; assay type: ADME, organism-based; details: in vivo; outline: as §1
[11] = Half life in Sprague-Dawley rat at 10 umol/kg, po; assay type: ADME, organism-based; details: in vivo; outline: as §1
[12] = Tmax in Sprague-Dawley rat at 10 umol/kg, po; assay type: ADME, organism-based; details: in vivo; outline: as §1
[13] = Volume of distribution at steady state in Sprague-Dawley rat at 3 umol/kg, iv; assay type: ADME, organism-based; details: in vivo, read-out: Vdss; outline: as §1
[14] = target: T2, Growth hormone secretagogue receptor type 1 (Homo sapiens, UniProt Q92847); assay: Displacement of [125I]ghrelin from GHS receptor at 10 uM
[15] = target: T3, 5-hydroxytryptamine receptor 1A (Homo sapiens) (UniProt P08908); assay: Activity at 5HT1A receptor
T3 sequence (whole entry): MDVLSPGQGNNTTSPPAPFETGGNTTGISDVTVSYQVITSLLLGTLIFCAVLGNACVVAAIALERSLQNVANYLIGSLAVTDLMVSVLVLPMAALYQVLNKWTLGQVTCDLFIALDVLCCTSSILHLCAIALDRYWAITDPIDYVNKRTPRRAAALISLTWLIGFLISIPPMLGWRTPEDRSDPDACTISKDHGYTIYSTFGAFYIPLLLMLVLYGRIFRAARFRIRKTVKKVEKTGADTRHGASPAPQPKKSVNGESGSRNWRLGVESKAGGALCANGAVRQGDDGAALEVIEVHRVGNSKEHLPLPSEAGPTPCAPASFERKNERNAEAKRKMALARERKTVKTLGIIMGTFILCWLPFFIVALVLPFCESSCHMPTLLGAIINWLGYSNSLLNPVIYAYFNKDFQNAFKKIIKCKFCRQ

[16] = Cmax in Sprague-Dawley rat at 10 umol/kg, po; assay type: ADME, organism-based; parameters: dose 10 umol/kg, route oral; details: in vivo; outline: as §1
[17] = target: T2, Growth hormone secretagogue receptor type 1; assay: Displacement of [125I]ghrelin from GHS receptor
[18] = target: 5-hydroxytryptamine receptor 1B (Homo sapiens) (UniProt P28222); assay: Activity at 5HT1B receptor
[19] = Clearance in Sprague-Dawley rat at 3 umol/kg, iv; assay type: ADME, organism-based; details: in vivo; outline: as §1
Rattus norvegicus [20] = assay: Dose normalized AUC in Sprague-Dawley rat at 3 umol/kg, iv; assay type: ADME, organism-based; details: in vivo; outline: as §1
[21] = Half life in Sprague-Dawley rat at 3 umol/kg, iv; assay type: ADME, organism-based; details: in vivo; outline: as §1
[22] = target: T1, Sodium-dependent dopamine transporter; assay: Displacement of [125I]RTI-55 from DAT at 10 uM
[23] = target: T4, Alpha-2B adrenergic receptor (Homo sapiens) (UniProt P18089); assay: Displacement of [3H]rauwolscine from adrenergic alpha2B receptor at 10 uM
T4 sequence (whole entry): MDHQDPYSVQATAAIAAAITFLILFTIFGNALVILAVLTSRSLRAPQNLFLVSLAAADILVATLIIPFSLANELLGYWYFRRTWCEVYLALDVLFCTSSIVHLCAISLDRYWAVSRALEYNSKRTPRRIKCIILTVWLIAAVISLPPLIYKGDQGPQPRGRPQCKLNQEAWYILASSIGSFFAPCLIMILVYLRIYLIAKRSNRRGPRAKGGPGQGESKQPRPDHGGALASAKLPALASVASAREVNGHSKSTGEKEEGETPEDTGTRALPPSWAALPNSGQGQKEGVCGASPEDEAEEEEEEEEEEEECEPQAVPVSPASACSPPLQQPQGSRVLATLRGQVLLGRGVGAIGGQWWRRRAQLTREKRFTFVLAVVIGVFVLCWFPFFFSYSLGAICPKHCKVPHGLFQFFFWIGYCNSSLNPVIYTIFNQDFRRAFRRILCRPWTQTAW

IC50 [2] [µM]	CLint (Liver microsomes [3]) [µL/min/mg]	solubility [4] [µM]	CLint (Liver microsomes [5]) [µL/min/mg]	SMILES	IC50 [1] [µM]	IC50 [6] [µM]	other results
0.158	11	54 (≈ 27.2 µg/mL)	< 10	O=C(N[C@@H]1COc2cccc(-c3ccc(CO)nc3)c2C1)c1ccc(OCCOCC(F)(F)F)nc1	15.8	7.94	
1	78	2 (≈ 0.829 µg/mL)		O=C(N[C@@H]1COc2cccc(-c3ccncc3)c2C1)c1ccc(OC(F)(F)F)cc1	2.51	3.98	
0.631	< 10	379 (≈ 176 µg/mL)	< 10	CN1CCN(c2cccc3c2C[C@H](NC(=O)c2ccc(OCCC(F)(F)F)nc2)CO3)CC1	12.6	5.01	
		393 (≈ 154 µg/mL)		Cc1nn(CC(C)C)nc1C(=O)N[C@@H]1COc2cccc(-c3cccnc3)c2C1		> 31.6	
0.794	12	18 (≈ 9.32 µg/mL)	< 10	CC(O)c1ccc(-c2cccc3c2C[C@H](NC(=O)c2ccc(OCCOCC(F)(F)F)nc2)CO3)cn1 (some centres not stated)		10	
	< 10	6.5 (≈ 2.89 µg/mL)	< 10	Cc1ncc(-c2cccc3c2C[C@H](NC(=O)c2ccc(OCC(F)(F)F)nc2)CO3)cn1	10	5.01	
	< 10	3 (≈ 1.42 µg/mL)	< 10	COc1ncc(-c2cccc3c2C[C@H](NC(=O)c2ccc(OCCC(F)(F)F)nc2)CO3)cn1		3.98	
0.158	10	58 (≈ 26.6 µg/mL)	< 10	O=C(N[C@@H]1COc2cccc(-c3ccc(CO)nc3)c2C1)c1ccc(OCC(F)(F)F)nc1	10	6.31	Activity [7]: inactive; AUC/dose (Rattus norvegicus [8]): 0.27 kg·h/L; IC50 [9]: 2 µM; bioavailability [10]: 66.3%; half-life [11]: 3.5 h; Tmax [12]: 1.5 h; Vd [13]: 11 L/kg; inhibition [14]: 98%; Activity [15]: inactive; Cmax [16]: 380 nM; IC50 [17]: 0.2 µM; Activity [18]: inactive; clearance [19]: 42.2 mL/min/kg; AUC/dose (Rattus norvegicus [20]): 0.4 kg·h/L; half-life [21]: 3.8 h; inhibition [22]: 80%; inhibition [23]: 55%
0.501	< 10	82 (≈ 37.6 µg/mL)	< 10	Cc1cnc(-c2cccc3c2C[C@H](NC(=O)c2ccc(COCC(F)(F)F)nc2)CO3)cn1		20	
	318	23 (≈ 10.2 µg/mL)	38	O=C(N[C@@H]1COc2cccc(-c3cncnc3)c2C1)c1ccc(OCCC(F)(F)F)nc1		3.98	
	59	9 (≈ 3.86 µg/mL)	77	O=C(N[C@@H]1COc2cccc(-c3ccncc3)c2C1)c1ccc(OCC(F)(F)F)nc1	6.31	3.16	
		2 (≈ 0.823 µg/mL)		Cc1nn(-c2ccccc2)nc1C(=O)N[C@@H]1COc2cccc(-c3ccncc3)c2C1	3.98	> 31.6	
0.794		18 (≈ 9.32 µg/mL)		Cc1cc(-c2cccc3c2C[C@H](NC(=O)c2ccc(OCCOCC(F)(F)F)nc2)CO3)cnc1CO		5.01	
0.251	< 10	145 (≈ 68.8 µg/mL)	< 10	COc1ncc(-c2cccc3c2C[C@H](NC(=O)c2ccc(COCC(F)(F)F)nc2)CO3)cn1	15.8	10	
